Experimental data as given in ChEMBL document CHEMBL2401718, “Structure-cytotoxic activity relationship of 3-arylideneflavanone and chromanone (E,Z isomers) and 3-arylflavones” (Bioorg Med Chem Lett, 2013).
pIC50: −log10 of the molar value.

What was measured:
[1] = Lipophilicity, log P of the compound by HPLC analysis; format: physicochemical
WM-115 = assay: Cytotoxicity against human WM115 cells after 46 hrs by MTT assay; format: functional, cell-based; details: WM-115, 46 h
In short: (§1)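 MTT read-out of survival in cells treated with test compound and compared with untreated control cells. IC50 is the concentration that lowers the surviving cell fraction to 50% of control. Values are means (μM) ± standard deviation from 3 experiments, each run in quintuple. Cancer-line IC50s were compared with normal-cell (HUVEC) IC50s by unpaired t-test.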

HL-60 = assay: Cytotoxicity against human HL60 cells after 46 hrs by MTT assay; format: functional, cell-based; details: HL-60, 46 h; in short: as §1
NALM-6 = assay: Cytotoxicity against human NALM6 cells after 46 hrs by MTT assay; format: functional, cell-based; details: NALM-6, 46 h; in short: as §1
HUVEC = assay: Cytotoxicity against HUVEC after 46 hrs by MTT assay; format: cell-based; details: Homo sapiens; in short: as §1

logP [1]	Compound	pIC50 (WM-115)	pIC50 (HL-60)	pIC50 (NALM-6)	pIC50 (HUVEC)
3.9	O=C1/C(=C/c2ccccc2)C(c2ccccc2)Oc2ccccc21 (stereo unspecified)	4.23	4.48	4.53	–
4.71	O=C1/C(=C\c2ccc(Br)cc2)C(c2ccccc2)Oc2ccccc21 (stereo unspecified)	4.49	< 3.00	< 3.00	4.54
2.98	O=C1/C(=C/c2ccncc2)C(c2ccccc2)Oc2ccccc21 (stereo unspecified)	5.20	6.05	5.80	5.24
4.53	O=C1/C(=C\c2ccc(Cl)cc2)C(c2ccccc2)Oc2ccccc21 (stereo unspecified)	4.56	< 3.00	< 3.00	–
4.46	O=C1/C(=C/c2ccc(Br)cc2)C(c2ccccc2)Oc2ccccc21 (stereo unspecified)	4.59	5.24	5.16	5.14
2.85	O=C1/C(=C\c2ccncc2)C(c2ccccc2)Oc2ccccc21 (stereo unspecified)	5.34	5.96	6.15	5.29
4.39	Cc1ccc(/C=C2\C(=O)c3ccccc3OC2c2ccccc2)cc1 (stereo unspecified)	4.24	4.39	< 3.00	–
3.45	O=C1/C(=C\c2ccccc2)C(c2ccccc2)Oc2ccc(O)cc21 (stereo unspecified)	5.04	5.14	4.23	–
3.9	O=C1/C(=C\c2ccccc2)C(c2ccccc2)Oc2ccccc21 (stereo unspecified)	4.28	4.56	< 3.00	–
4.46	O=C1/C(=C/c2ccc(Cl)cc2)C(c2ccccc2)Oc2ccccc21 (stereo unspecified)	4.28	5.24	5.13	–
4.36	Cc1ccc(/C=C2/C(=O)c3ccccc3OC2c2ccccc2)cc1 (stereo unspecified)	4.22	4.39	4.29	–

The remaining lines, values behind:

Compound	logP [1]	pIC50 (WM-115)	pIC50 (HL-60)	pIC50 (NALM-6)	pIC50 (HUVEC)
O=c1c(Cc2ccc(F)cc2)coc2ccccc12	4.02	4.27	4.72	5.09	–
O=c1c(Cc2ccc([N+](=O)[O-])cc2)coc2ccccc12	3.93	5.21	5.62	5.30	5.27
O=C1/C(=C/c2ccccc2)C(c2ccccc2)Oc2ccc(O)cc21 (stereo unspecified)	3.5	4.35	5.24	5.06	–
O=C1CC(c2ccccc2)Oc2ccccc21 (stereo unspecified) [FLAVANONE]	–	4.15	4.29	4.24	–
O=c1c(Cc2ccc(O)cc2)coc2ccccc12	3.33	4.24	4.33	4.30	–
O=C1CCOc2ccccc21 [CHROMANONE]	–	< 3.00	3.17	3.17	–
O=C1/C(=C/c2ccccc2)COc2ccccc21	3.07	4.27	5.27	5.21	–
O=C1/C(=C/c2ccc(O)cc2)COc2ccccc21	3.1	4.16	5.24	4.49	–
O=C1C[C@@H](c2ccc(O)cc2)Oc2cc(O)cc(O)c21 [NARINGENIN]	–	3.28	3.38	3.37	–
O=C1/C(=C\c2ccccc2)COc2ccccc21	2.89	4.87	5.17	5.26	–
O=C1/C(=C\c2ccc(O)cc2)COc2ccccc21	2.92	4.92	5.19	3.33	–
O=c1c(Cc2cccc(O)c2)coc2ccccc12	3.31	4.75	5.20	5.14	–
N#Cc1ccc(Cc2coc3ccccc3c2=O)cc1	3.58	5.20	5.42	5.32	–
O=c1c(O)c(-c2ccc(O)c(O)c2)oc2cc(O)cc(O)c12 [QUERCETIN]	–	3.75	4.24	4.11	–
